In ChEMBL document CHEMBL1156121, “Synthesis and antioxidant properties of some novel 5H-dibenz[b,f]azepine derivatives in different in vitro model systems” (Eur J Med Chem, 2010):
Blank lines part the entries; values can stand above or below the compound they belong to. Calls of active or inactive are those of the source. The rule behind the calls is not given here.

How the values were obtained:
[1] = tested on: Radical scavenging activity; test: Antioxidant activity assessed as DPPH radical scavenging activity; assay type: functional
In short: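 Ethanolic compound solutions (10, 25, 50, 100, 200, 500) were mixed with 0.1 mM DPPH in ethanol (4 mL to 1 mL sample) and kept in the dark at room temperature for 20 min. A517 was compared with a compound-free blank, giving % inhibition = (A0−A1)/A0×100. IC50 was read from the plot of % scavenging against concentration.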

[2] = Antioxidant activity assessed as reduction of […]/ferricyanide complex; assay type: functional
In short: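 Oyaizu method. Compounds (50 and 100) were incubated in 0.2 M phosphate buffer pH 6.6 with 1% potassium ferricyanide at 50 °C for 20 min. After adding 10% TCA and centrifuging, the supernatant was diluted with water and mixed with 0.1% FeCl3, then A700 was read. Values are means of three independent samples.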

Blood [3] = test: Antioxidant activity against copper-induced low density lipoprotein oxidation in human blood assessed as malonoldehyde formation by thiobarbituric acid method; assay type: functional, tissue-based
In short: (§1)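 Human LDL isolated from fasting volunteers' plasma by ultracentrifugation, then dialysed against PBS pH 7.4 (0.1 mg LDL protein/mL). Compounds at 10 and 25 were incubated with LDL and 40 µL of 2 mM CuSO4 in 50 mM phosphate buffer pH 7.4 at 37 °C. Controls were run without compound and without copper. Aliquots taken at 2, 4 and 6 h were heated with TBA/TCA at 95 °C for 45 min. TBARS (MDA) was read at 532 nm.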

[4] = Antioxidant activity against lipid peroxidation at 50 uM by beta-carotene linoleate method; assay type: functional
In short: (§2)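 β-Carotene/linoleic acid/Tween-40 emulsion, with chloroform removed, was mixed with compound in ethanol; BHA and ascorbic acid were run at the same concentrations as references. Absorbance was read at 470 nm at t=0 and then every 30 min to 180 min. Results are given as % antioxidant activity, mean ± SD, n = 3.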

[5] = Antioxidant activity against lipid peroxidation at 25 uM by beta-carotene linoleate method; assay type: functional; in short: as §2
Blood [6] = test: Antioxidant activity against copper-induced low density lipoprotein oxidation in human blood assessed as malonoldehyde formation at 10 uM after 2 hrs by thiobarbituric acid method; assay type: functional; in short: as §1
Blood [7] = test: Antioxidant activity against copper-induced low density lipoprotein oxidation in human blood assessed as malonoldehyde formation at 25 uM after 2 hrs by thiobarbituric acid method; assay type: functional; in short: as §1
Blood [8] = test: Antioxidant activity against copper-induced low density lipoprotein oxidation in human blood assessed as malonoldehyde formation at 10 uM after 6 hrs by thiobarbituric acid method; assay type: functional; in short: as §1
Blood [9] = test: Antioxidant activity against copper-induced low density lipoprotein oxidation in human blood assessed as malonoldehyde formation at 25 uM after 6 hrs by thiobarbituric acid method; assay type: functional; in short: as §1

Structure (SMILES): O=C1O[C@H]([C@@H](O)CO)C(O)=C1O [ASCORBIC ACID]
IC50 [1]: 13.2 µM

Structure (SMILES): COc1ccc(O)c(C(C)(C)C)c1.COc1ccc(O)cc1C(C)(C)C [BUTYLATED HYDROXYANISOLE]
IC50 [1]: 14.1 µM

Structure (SMILES): COc1cc(NCCC(=O)N2c3ccccc3C=Cc3ccccc32)ccc1O
IC50 [1]: 13.9 µM
Activity [4]: 91.3%
Activity [5]: 91.5%
Activity [2]: Dose-dependent effect
Activity (Blood [6]): 56.13%
Activity (Blood [7]): 70.41%
Activity (Blood [8]): 72.93%
Activity (Blood [9]): 89.61%

Structure (SMILES): O=C(CCCl)N1c2ccccc2C=Cc2ccccc21
Activity [1]: inactive
Activity [2]: inactive
Activity (Blood [3]): inactive
Activity (Blood [6]): 5.34%
Activity (Blood [7]): 7.43%
Activity (Blood [8]): 8.87%
Activity (Blood [9]): 12.43%

Structure (SMILES): O=C(CCNc1ccc(O)c([N+](=O)[O-])c1)N1c2ccccc2C=Cc2ccccc21
IC50 [1]: 14.8 µM
Activity [4]: 90%
Activity [5]: 88.4%
Activity [2]: Dose-dependent effect
Activity (Blood [3]): Active

Second part, led by results:

IC50 [1]: 16.1 µM
Structure (SMILES): O=C(CCNc1ccccc1O)N1c2ccccc2C=Cc2ccccc21
Activity [2]: Dose-dependent effect
Activity (Blood [3]): Active

IC50 [1]: 15.3 µM
Structure (SMILES): O=C(CCNc1ccc(O)cc1)N1c2ccccc2C=Cc2ccccc21
Activity [4]: 88.7%
Activity [5]: 87.1%
Activity [2]: Dose-dependent effect
Activity (Blood [3]): Active

IC50 [1]: 17.4 µM
Structure (SMILES): O=C(CCNc1cccc(O)c1)N1c2ccccc2C=Cc2ccccc21
Activity [2]: Dose-dependent effect
Activity (Blood [3]): Active
